Values after ≈ are worked out from the molar mass of the structure shown.
Experiments:
[1] = target: Isocitrate dehydrogenase [NADP] cytoplasmic (Homo sapiens, UniProt O75874, R132H); experiment: Inhibition of IDH1 R132H mutant (unknown origin) assessed as reduction in NADPH consumption using alpha-KG as substrate incubated for 60 mins by Kinase-GLO reagent based assay
[2] = test system: MOG-G-UVW; experiment: Antiproliferative activity against human MOG-G-UVW cells assessed as inhibition of cell proliferation incubated for 72 hrs by cell titer-Glo assay; type: functional, cell-based
[3] = target: P-gp (ABCB1) (Homo sapiens, UniProt P08183); experiment: Substrate activity at P-gp (unknown origin) transfected in LLC-PK1 cells expressing human MDR1 gene assessed as efflux ratio of permeability across basolateral to apical membrane at 0.1 uM; type: ADME, cell-based
Sequence of P-gp (ABCB1) (P08183 whole entry): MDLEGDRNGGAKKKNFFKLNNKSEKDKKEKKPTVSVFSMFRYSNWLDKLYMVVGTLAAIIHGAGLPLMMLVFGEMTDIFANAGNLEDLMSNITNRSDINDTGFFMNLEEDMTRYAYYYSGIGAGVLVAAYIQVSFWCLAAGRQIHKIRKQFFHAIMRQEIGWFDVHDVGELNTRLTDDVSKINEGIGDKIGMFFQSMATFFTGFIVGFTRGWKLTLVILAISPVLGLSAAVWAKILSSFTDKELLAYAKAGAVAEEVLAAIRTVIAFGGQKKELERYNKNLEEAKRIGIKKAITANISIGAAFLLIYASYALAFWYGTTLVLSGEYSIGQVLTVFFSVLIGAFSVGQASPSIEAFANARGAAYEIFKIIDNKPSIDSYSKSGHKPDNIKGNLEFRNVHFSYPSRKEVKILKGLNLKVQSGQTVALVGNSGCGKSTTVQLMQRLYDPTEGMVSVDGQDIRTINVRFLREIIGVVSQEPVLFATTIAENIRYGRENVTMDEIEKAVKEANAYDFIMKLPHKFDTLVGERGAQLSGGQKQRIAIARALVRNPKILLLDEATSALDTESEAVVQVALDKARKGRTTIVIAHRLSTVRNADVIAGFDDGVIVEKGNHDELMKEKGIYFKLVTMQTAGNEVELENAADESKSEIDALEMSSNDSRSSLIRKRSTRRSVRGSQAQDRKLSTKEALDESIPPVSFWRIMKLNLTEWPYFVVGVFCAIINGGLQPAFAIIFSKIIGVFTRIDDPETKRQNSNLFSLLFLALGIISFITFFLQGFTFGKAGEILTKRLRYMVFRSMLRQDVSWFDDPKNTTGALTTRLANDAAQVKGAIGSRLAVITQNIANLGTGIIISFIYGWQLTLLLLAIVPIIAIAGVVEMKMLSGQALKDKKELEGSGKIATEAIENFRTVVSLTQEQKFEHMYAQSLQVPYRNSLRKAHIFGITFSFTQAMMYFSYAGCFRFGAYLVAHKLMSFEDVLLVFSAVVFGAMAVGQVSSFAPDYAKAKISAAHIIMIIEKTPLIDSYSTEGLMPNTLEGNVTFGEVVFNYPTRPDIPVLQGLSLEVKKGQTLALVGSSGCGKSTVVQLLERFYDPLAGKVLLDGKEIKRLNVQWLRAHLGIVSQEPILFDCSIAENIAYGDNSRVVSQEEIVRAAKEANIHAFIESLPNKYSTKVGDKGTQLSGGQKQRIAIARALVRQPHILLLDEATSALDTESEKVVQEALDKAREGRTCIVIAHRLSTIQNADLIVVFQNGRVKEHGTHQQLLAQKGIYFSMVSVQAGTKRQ

[4] = Metabolic stability in human liver microsomes assessed as intrinsic clearance; type: ADME, Microsome; conditions: read-out: CLH
[5] = test system: P-gp (Mdr1) (Rattus norvegicus); experiment: Substrate activity at rat P-gp transfected in […]-MDR1 expressing Mdr1 gene assessed as efflux ratio of permeability across basolateral to apical membrane at 0.1 uM
[6] = Drug metabolism in dog liver microsomes assessed as glutathione-adduct formation measured after 60 mins in presence of NADPH; type: ADME, Canis lupus familiaris, Microsome; conditions: 1 h
[7] = Solubility of the compound at pH 7; type: physicochemical; conditions: buffer
[8] = Solubility of the compound at pH 6.5; type: physicochemical; conditions: buffer
[9] = Half life in rat at 0.5 mg/kg, iv measured up to 24 hrs by LC-MS/MS analysis; type: ADME, organism-based; conditions: in vivo
Outline: (§1)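 Single-dose PK in rat and dog. Rat received 0.5 mg/kg IV and 1 mg/kg PO; dog received 2 mg/kg IV and 10 mg/kg PO. Parameters derived: terminal t1/2, Vd, clearance and oral bioavailability F.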

[10] = Half life in dog at 2 mg/kg, iv measured up to 24 hrs by LC-MS/MS analysis; type: ADME, organism-based, Canis lupus familiaris; conditions: in vivo; outline: as §1
[11] = Oral bioavailability in dog 10 mg/kg measured up to 24 hrs by LC-MS/MS analysis; type: ADME, organism-based, Canis lupus familiaris; conditions: in vivo; outline: as §1
[12] = Volume of distribution in rat at 0.5 mg/kg, iv measured up to 24 hrs by LC-MS/MS analysis; type: ADME, organism-based; conditions: in vivo; outline: as §1
[13] = Oral bioavailability in rat 1 mg/kg measured up to 24 hrs by LC-MS/MS analysis; type: ADME, organism-based; conditions: in vivo; outline: as §1
[14] = Clearance in rat at 0.5 mg/kg, iv measured up to 24 hrs by LC-MS/MS analysis; type: ADME, organism-based; conditions: in vivo; outline: as §1
[15] = Clearance in dog at 2 mg/kg, iv measured up to 24 hrs by LC-MS/MS analysis; type: ADME, organism-based, Canis lupus familiaris; conditions: in vivo; outline: as §1
[16] = Permeability of the compound in pig LLC-PK1 cells expressing MDR1; type: ADME, cell-based, Sus scrofa; conditions: read-out: permeability
[17] = Solubility of the compound at pH 2; type: physicochemical; conditions: buffer
[18] = Distribution coefficient, logD of compound at pH 7.4 by HPLC analysis; type: physicochemical; conditions: octanol/water
[19] = Volume of distribution in dog at 2 mg/kg, iv measured up to 24 hrs by LC-MS/MS analysis; type: ADME, organism-based, Canis lupus familiaris; conditions: in vivo; outline: as §1
[20] = target: Isocitrate dehydrogenase [NADP] cytoplasmic (Homo sapiens, UniProt O75874); experiment: Inhibition of IDH1 (unknown origin)
Sequence of Isocitrate dehydrogenase [NADP] cytoplasmic (Homo sapiens, UniProt O75874) (O75874 whole entry): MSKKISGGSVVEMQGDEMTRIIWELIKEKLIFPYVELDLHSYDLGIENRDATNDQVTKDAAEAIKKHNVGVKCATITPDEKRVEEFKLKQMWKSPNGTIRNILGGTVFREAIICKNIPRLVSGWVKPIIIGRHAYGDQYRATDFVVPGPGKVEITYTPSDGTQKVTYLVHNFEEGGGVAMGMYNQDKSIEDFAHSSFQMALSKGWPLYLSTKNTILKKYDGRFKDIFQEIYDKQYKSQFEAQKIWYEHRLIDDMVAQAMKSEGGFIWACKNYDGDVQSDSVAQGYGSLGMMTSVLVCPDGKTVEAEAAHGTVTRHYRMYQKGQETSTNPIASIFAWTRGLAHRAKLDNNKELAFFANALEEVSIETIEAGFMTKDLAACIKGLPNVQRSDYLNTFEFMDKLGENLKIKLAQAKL

[21] = target: Cytochrome P450 3A4 (Homo sapiens, UniProt P08684); experiment: Inhibition of CYP3A4 (unknown origin); type: ADME
Sequence of Cytochrome P450 3A4 (P08684 whole entry): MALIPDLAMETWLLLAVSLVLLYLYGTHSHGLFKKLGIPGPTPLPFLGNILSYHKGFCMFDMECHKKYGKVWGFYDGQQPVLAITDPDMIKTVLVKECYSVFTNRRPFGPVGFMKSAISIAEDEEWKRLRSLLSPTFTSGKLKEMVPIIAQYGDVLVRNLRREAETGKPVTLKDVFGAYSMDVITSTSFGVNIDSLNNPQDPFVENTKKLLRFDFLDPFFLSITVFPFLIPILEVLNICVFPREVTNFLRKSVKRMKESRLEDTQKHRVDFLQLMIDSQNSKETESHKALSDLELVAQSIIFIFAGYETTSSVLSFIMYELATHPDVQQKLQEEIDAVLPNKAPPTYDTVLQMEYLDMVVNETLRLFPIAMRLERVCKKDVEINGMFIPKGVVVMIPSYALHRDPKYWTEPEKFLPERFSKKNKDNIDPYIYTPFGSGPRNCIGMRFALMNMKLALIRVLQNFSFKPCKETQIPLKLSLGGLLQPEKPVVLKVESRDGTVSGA

[22] = target: T1, Nuclear receptor subfamily 1 group I member 2 (Homo sapiens, UniProt O75469); experiment: Inhibition of PXR (unknown origin)
T1 sequence (O75469 whole entry): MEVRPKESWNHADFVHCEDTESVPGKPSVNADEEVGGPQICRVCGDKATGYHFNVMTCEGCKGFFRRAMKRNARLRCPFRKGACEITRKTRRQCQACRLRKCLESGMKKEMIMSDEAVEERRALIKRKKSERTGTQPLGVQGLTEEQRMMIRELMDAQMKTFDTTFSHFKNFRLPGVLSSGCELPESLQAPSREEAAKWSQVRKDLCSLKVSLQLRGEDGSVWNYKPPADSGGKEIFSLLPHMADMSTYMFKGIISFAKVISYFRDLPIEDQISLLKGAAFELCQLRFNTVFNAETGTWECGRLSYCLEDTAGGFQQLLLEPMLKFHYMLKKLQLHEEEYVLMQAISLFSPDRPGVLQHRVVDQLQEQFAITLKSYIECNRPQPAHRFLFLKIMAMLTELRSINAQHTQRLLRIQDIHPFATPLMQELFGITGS

[23] = target: T2, Isocitrate dehydrogenase [NADP], mitochondrial (Homo sapiens, UniProt P48735); experiment: Inhibition of IDH2 (unknown origin)
T2 sequence (P48735 whole entry): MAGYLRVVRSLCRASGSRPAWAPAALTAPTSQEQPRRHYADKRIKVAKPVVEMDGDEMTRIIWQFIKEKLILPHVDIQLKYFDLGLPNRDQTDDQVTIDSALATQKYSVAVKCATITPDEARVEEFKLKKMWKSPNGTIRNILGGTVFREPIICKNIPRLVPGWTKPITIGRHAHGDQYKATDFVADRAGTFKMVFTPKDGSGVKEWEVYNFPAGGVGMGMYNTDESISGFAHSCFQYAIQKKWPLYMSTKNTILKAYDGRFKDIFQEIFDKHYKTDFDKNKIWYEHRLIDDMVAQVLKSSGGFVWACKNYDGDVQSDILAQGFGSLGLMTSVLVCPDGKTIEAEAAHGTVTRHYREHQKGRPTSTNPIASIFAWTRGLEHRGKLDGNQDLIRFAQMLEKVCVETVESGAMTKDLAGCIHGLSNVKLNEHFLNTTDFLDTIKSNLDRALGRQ

Sequence of Isocitrate dehydrogenase [NADP] cytoplasmic (Homo sapiens, UniProt O75874, R132H) (O75874 2-414 R132H limits assumed): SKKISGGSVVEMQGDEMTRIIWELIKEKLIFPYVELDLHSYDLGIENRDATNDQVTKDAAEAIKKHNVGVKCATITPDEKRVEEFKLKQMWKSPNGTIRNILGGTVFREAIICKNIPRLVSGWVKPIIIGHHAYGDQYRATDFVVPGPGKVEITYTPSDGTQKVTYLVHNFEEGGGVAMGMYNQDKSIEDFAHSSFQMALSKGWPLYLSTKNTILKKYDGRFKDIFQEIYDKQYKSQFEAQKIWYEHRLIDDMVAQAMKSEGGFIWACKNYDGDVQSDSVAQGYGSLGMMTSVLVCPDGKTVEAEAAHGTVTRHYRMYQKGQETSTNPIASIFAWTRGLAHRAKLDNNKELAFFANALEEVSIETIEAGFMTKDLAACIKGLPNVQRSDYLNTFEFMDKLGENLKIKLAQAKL

IC50 [1] [nM]	efflux ratio at 0.1 µM [3]	CLint scaled [4] [mL/min/kg]	SMILES	IC50 [2] [nM]	also measured
8.7	2.2	33	O=C(C1CCN(CC(F)(F)F)CC1)N1Cc2cc(F)cnc2Nc2ccc(N3C[C@@H]4C[C@H]3CO4)cc21	42.4	–
–	–	34	CC(C)O[C@H]1CC[C@H](C(=O)N2Cc3cccnc3Nc3ccc(N4C[C@@H]5C[C@H]4CO5)cc32)CC1	60.6	–
22.4	1.4	92	CC(C)O[C@H]1CC[C@H](C(=O)N2Cc3nccnc3Nc3ccc(C4CCOCC4)cc32)CC1	146	–
28.7	–	–	CC(C)O[C@H]1CC[C@H](C(=O)N2Cc3cc(Cl)cnc3Nc3ccc(N4CC5CCC4CO5)cc32)CC1 (some centres not stated)	95.9	efflux ratio at 0.1 µM [5]: 4.6
11	3.6	–	CC(C)O[C@H]1CC[C@H](C(=O)N2Cc3cccnc3Nc3ccc(N4CC5CCC4CO5)cc32)CC1 (some centres not stated)	17.2	–
116	6.6	64	CC(C)O[C@H]1CC[C@H](C(=O)N2Cc3cccnc3Nc3cnc(N4C[C@@H]5C[C@H]4CO5)cc32)CC1	261	–
11200	–	–	CC(C)O[C@H]1CC[C@H](C(=O)N2Cc3cc(S(C)(=O)=O)cnc3Nc3ccc(N4CC5CCC4CO5)cc32)CC1 (some centres not stated)	> 10000	–
197	8.1	177	CC(C)O[C@H]1CC[C@H](C(=O)N2Cc3cncnc3Nc3ccc(N4C[C@@H]5C[C@H]4CO5)cc32)CC1	810	–
–	2.5	124	CC(C)O[C@H]1CC[C@H](C(=O)N2Cc3cccnc3Nc3cc(F)c(N4CC5CCC4CO5)cc32)CC1 (some centres not stated)	36.2	–
–	1.1	34	CC(C)O[C@H]1CC[C@H](C(=O)N2Cc3cccnc3Nc3ccc(C4COCCO4)cc32)OC1 (some centres not stated)	88.5	Activity [6]: 7%
34.9	–	–	CC(C)O[C@H]1CC[C@H](C(=O)N2Cc3cccnc3Nc3ccc(N4CCOCC4)cc32)CC1	64.4	–
15.6	–	–	COC1C[C@H]2CC[C@@H](C1)N2c1ccc2c(c1)N(C(=O)C1CCN(CC(F)(F)F)CC1)Cc1cccnc1N2 (some centres not stated)	61	–
25.3	3.4	143	CC(C)O[C@H]1CC[C@H](C(=O)N2c3cc(N4C[C@@H]5C[C@H]4CO5)ccc3Nc3ncccc3C2C)CC1 (some centres not stated)	88.6	–
113	2.2	–	Cc1cnc2c(c1)CN(C(=O)[C@H]1CC[C@H](OC(C)C)CC1)c1cc(N3CC4CCC3CO4)ccc1N2 (some centres not stated)	456	–
–	3.1	210	CC(C)O[C@H]1CC[C@H](C(=O)N2Cc3cccnc3Nc3ccc(N4CC5CCC4CO5)c(F)c32)CC1 (some centres not stated)	205	–
21.2	2.9	–	CC(C)O[C@H]1CC[C@H](C(=O)N2Cc3cc(F)cnc3Nc3ccc(N4CC5CCC4CO5)cc32)CC1 (some centres not stated)	18.2	–
–	–	–	CC(C)O[C@H]1CC[C@H](C(=O)N2Cc3cccnc3Nc3ccc(N4CC5(CCCOC5)C4)cc32)CC1	119	–
181	3.7	20	CC(C)O[C@H]1CC[C@H](C(=O)N2Cc3cccnc3Nc3cnc(C4COCCO4)cc32)CC1 (some centres not stated)	581	–
11	1.4	22	CC(C)O[C@H]1CC[C@H](C(=O)N2Cc3cc(F)cnc3Nc3ccc(N4C[C@H]5CC[C@@H]4CO5)cc32)OC1	8.1	–
32.5	1.2	58	CC(C)O[C@H]1CC[C@H](C(=O)N2Cc3cccnc3Nc3cc(F)c(C4COCCO4)cc32)OC1 (some centres not stated)	53.6	solubility [7]: 123 µM (≈ 58 µg/mL); solubility [8]: 154 µM (≈ 72.6 µg/mL); half-life [9]: 1.1 h; Activity [6]: 1%; half-life [10]: 6 h; bioavailability [11]: 77%; Vd [12]: 3.7 L/kg; bioavailability [13]: 100%; clearance [14]: 69 mL/min/kg; clearance [15]: 26 mL/min/kg; Papp [16]: 38.7 ×10⁻⁶ cm/s; solubility [17]: 143 µM (≈ 67.4 µg/mL); logD [18]: 2.67; Vd [19]: 5.1 L/kg
> 50000	1.7	1500	O=C(C1CCc2ccccc2CC1)N1Cc2cccnc2Nc2ccc(N3CCOCC3)cc21	43	IC50 [20]: > 5000 nM; IC50 [21]: > 5000 nM; IC50 [22]: 3200 nM
21.6	–	21	CC(C)O[C@H]1CC[C@H](C(=O)N2Cc3cccnc3Nc3ccc(N4C[C@H]5CC[C@@H]4CO5)cc32)OC1	17.8	IC50 [20]: > 50000 nM; IC50 [21]: 1000 nM; IC50 [23]: > 50000 nM; IC50 [22]: 18000 nM
4.9	1.2	51	CC(C)O[C@H]1CC[C@H](C(=O)N2Cc3cc(F)cnc3Nc3ccc(-c4cnn(C)c4)cc32)OC1	18.3	–
1390	–	–	CC(C)O[C@H]1CC[C@H](C(=O)N2Cc3cccnc3Nc3cnn(CC4CCOCC4)c32)CC1	5020	–
24.4	0.9	50	CC(C)O[C@H]1CC[C@H](C(=O)N2Cc3cc(F)cnc3Nc3ccc(C4COCCO4)cc32)OC1 (some centres not stated)	56.9	Activity [6]: 12%
